Tested on: Human immunodeficiency virus 1
Test: Ratio of EC50 for HIV-1 M3 harboring protease L10I, K20R, M36I, G48V, I62V, A71V, V82A, I93L mutant to EC50 for wild type HIV-1 3B
Assay type: functional
Conditions: not given

`CNc1nc2ccc(S(=O)(=O)N(CC(C)C)C[C@@H](O)[C@H](Cc3ccccc3)NC(=O)O[C@H]3CO[C@H]4OC[C@H](F)[C@H]43)cc2o1` was tested. Which “Ratio EC50” value did it give?
The value was 0.9.

`CC(C)CN(C[C@@H](O)[C@H](Cc1ccccc1)NC(=O)O[C@H]1CO[C@H]2OC[C@H](NC(=O)OCc3ccccc3)[C@H]21)S(=O)(=O)c1ccc(N)cc1` was tested. Which “Ratio EC50” value did it give?
The value was 0.4.

With `CC(C)CN(C[C@@H](O)[C@H](Cc1ccccc1)NC(=O)O[C@H]1CO[C@H]2OC[C@H](OC(=O)NCc3ccccc3)[C@H]21)S(=O)(=O)c1ccc(N)cc1` as the compound, how does the “Ratio EC50” value read?
Its value is 0.9.

Which “Ratio EC50” value does the source give for `CC(C)CN(C[C@@H](O)[C@H](Cc1ccccc1)NC(=O)O[C@H]1CO[C@H]2OC[C@H](OCC(=O)NCc3ccccc3)[C@H]21)S(=O)(=O)c1ccc(N)cc1` here?
Its value is 0.6.

Tested on: Human immunodeficiency virus 1
Test: Antiviral activity against wild type HIV-1 3B infected in human MT4 cells assessed as inhibition of viral replication after 3 days by GFP reporter gene assay in presence of human serum
Assay type: functional, organism-based
Conditions: Human immunodeficiency virus 1, 3B, MT4, 72 h

`CNc1nc2ccc(S(=O)(=O)N(CC(C)C)C[C@@H](O)[C@H](Cc3ccccc3)NC(=O)O[C@H]3CO[C@H]4OC[C@H](F)[C@H]43)cc2o1` was tested. Which EC50 did it give?
The EC50 was 8.4 nM.

`CC(C)CN(C[C@@H](O)[C@H](Cc1ccccc1)NC(=O)O[C@H]1CO[C@H]2OC[C@H](NC(=O)OCc3ccccc3)[C@H]21)S(=O)(=O)c1ccc(N)cc1` was tested. Which EC50 did it give?
The EC50 was 35.2 nM.

For `CC(C)CN(C[C@@H](O)[C@H](Cc1ccccc1)NC(=O)O[C@H]1CO[C@H]2OC[C@H](OC(=O)NCc3ccccc3)[C@H]21)S(=O)(=O)c1ccc(N)cc1`, which EC50 is on record?
The EC50 was 30.4 nM.

With `CC(C)CN(C[C@@H](O)[C@H](Cc1ccccc1)NC(=O)O[C@H]1CO[C@H]2OC[C@H](OCC(=O)NCc3ccccc3)[C@H]21)S(=O)(=O)c1ccc(N)cc1` as the compound, how does the EC50 read?
Its EC50 is 93.5 nM.

Tested on: Human immunodeficiency virus 1
Test: Antiviral activity against HIV-1 M1 harboring protease L10I, M46I, I64V, I84V, L90M, I93L mutant infected in human MT4 cells assessed as inhibition of viral replication after 3 days by GFP reporter gene assay
Assay type: functional, organism-based
Conditions: Human immunodeficiency virus 1, M1, MT4, 72 h
Method in brief: (§1)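 Cell-based replication assay in MT4 cells carrying an LTR-GFP readout (HIV tat drives GFP). Serial compound concentrations were mixed with cells at 150 000 cells/mL and 200 CCID50 of virus, incubated 3 days at 37 °C, 5% CO2. Percent inhibition per concentration gave dose-response curves for EC50/pEC50. Run in quadruplicate. Mock-infected parallel cultures at the same concentrations gave CC50.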

`CNc1nc2ccc(S(=O)(=O)N(CC(C)C)C[C@@H](O)[C@H](Cc3ccccc3)NC(=O)O[C@H]3CO[C@H]4OC[C@H](F)[C@H]43)cc2o1` was tested. Which EC50 did it give?
Its EC50 is 0.8 nM.

How did the EC50 turn out when `CC(C)CN(C[C@@H](O)[C@H](Cc1ccccc1)NC(=O)O[C@H]1CO[C@H]2OC[C@H](NC(=O)OCc3ccccc3)[C@H]21)S(=O)(=O)c1ccc(N)cc1` was run?
Its EC50 is 5.7 nM.

For `CC(C)CN(C[C@@H](O)[C@H](Cc1ccccc1)NC(=O)O[C@H]1CO[C@H]2OC[C@H](OC(=O)NCc3ccccc3)[C@H]21)S(=O)(=O)c1ccc(N)cc1`, which EC50 is on record?
The EC50 was 15.5 nM.

With `CC(C)CN(C[C@@H](O)[C@H](Cc1ccccc1)NC(=O)O[C@H]1CO[C@H]2OC[C@H](OCC(=O)NCc3ccccc3)[C@H]21)S(=O)(=O)c1ccc(N)cc1` as the compound, how does the EC50 read?
Its EC50 is 10.8 nM.

Tested on: Human immunodeficiency virus 1
Test: Antiviral activity against wild type HIV-1 3B infected in human MT4 cells assessed as inhibition of viral replication after 3 days by GFP reporter gene assay
Assay type: functional, organism-based
Conditions: Human immunodeficiency virus 1, 3B, MT4, 72 h
Method in brief: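 MT4 cells (150 000 cells/mL) were infected with wild-type HIV-1/LAI at 200 CCID50 across a compound concentration range. Plates were incubated 3 days at 37 °C and 5% CO2. Replication was read as GFP driven by HIV-tat binding LTR sequences. EC50 was taken from dose-response curves of percent inhibition, in quadruplicate. Mock-infected parallel cultures gave CC50 from reduced GFP.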

For `CNc1nc2ccc(S(=O)(=O)N(CC(C)C)C[C@@H](O)[C@H](Cc3ccccc3)NC(=O)O[C@H]3CO[C@H]4OC[C@H](F)[C@H]43)cc2o1`, which EC50 is on record?
The EC50 was 0.7 nM.

Which EC50 does the source give for `CC(C)CN(C[C@@H](O)[C@H](Cc1ccccc1)NC(=O)O[C@H]1CO[C@H]2OC[C@H](NC(=O)OCc3ccccc3)[C@H]21)S(=O)(=O)c1ccc(N)cc1` here?
Its EC50 is 5 nM.

`CC(C)CN(C[C@@H](O)[C@H](Cc1ccccc1)NC(=O)O[C@H]1CO[C@H]2OC[C@H](OC(=O)NCc3ccccc3)[C@H]21)S(=O)(=O)c1ccc(N)cc1` was tested. Which EC50 did it give?
The EC50 was 5.8 nM.

`CC(C)CN(C[C@@H](O)[C@H](Cc1ccccc1)NC(=O)O[C@H]1CO[C@H]2OC[C@H](OCC(=O)NCc3ccccc3)[C@H]21)S(=O)(=O)c1ccc(N)cc1` was tested. Which EC50 did it give?
The EC50 was 16 nM.

Tested on: Human immunodeficiency virus 1
Test: Antiviral activity against HIV-1 M2 harboring protease L10I, I13V, M46I, I50V, L63P, L76V mutant infected in human MT4 cells assessed as inhibition of viral replication after 3 days by GFP reporter gene assay
Assay type: functional, organism-based
Conditions: Human immunodeficiency virus 1, M2, MT4, 72 h
Method in brief: as §1

For `CNc1nc2ccc(S(=O)(=O)N(CC(C)C)C[C@@H](O)[C@H](Cc3ccccc3)NC(=O)O[C@H]3CO[C@H]4OC[C@H](F)[C@H]43)cc2o1`, which EC50 is on record?
Its EC50 is 2.8 nM.

Which EC50 does the source give for `CC(C)CN(C[C@@H](O)[C@H](Cc1ccccc1)NC(=O)O[C@H]1CO[C@H]2OC[C@H](NC(=O)OCc3ccccc3)[C@H]21)S(=O)(=O)c1ccc(N)cc1` here?
The EC50 was 82.5 nM.

For `CC(C)CN(C[C@@H](O)[C@H](Cc1ccccc1)NC(=O)O[C@H]1CO[C@H]2OC[C@H](OC(=O)NCc3ccccc3)[C@H]21)S(=O)(=O)c1ccc(N)cc1`, which EC50 is on record?
The EC50 was 124 nM.

Which EC50 does the source give for `CC(C)CN(C[C@@H](O)[C@H](Cc1ccccc1)NC(=O)O[C@H]1CO[C@H]2OC[C@H](OCC(=O)NCc3ccccc3)[C@H]21)S(=O)(=O)c1ccc(N)cc1` here?
Its EC50 is 35.2 nM.

Tested on: Human immunodeficiency virus 1
Test: Antiviral activity against HIV-1 M3 harboring protease L10I, K20R, M36I, G48V, I62V, A71V, V82A, I93L mutant infected in human MT4 cells assessed as inhibition of viral replication after 3 days by GFP reporter gene assay
Assay type: functional, organism-based
Conditions: Human immunodeficiency virus 1, M3, MT4, 72 h
Method in brief: as §1

How did the EC50 turn out when `CNc1nc2ccc(S(=O)(=O)N(CC(C)C)C[C@@H](O)[C@H](Cc3ccccc3)NC(=O)O[C@H]3CO[C@H]4OC[C@H](F)[C@H]43)cc2o1` was run?
Its EC50 is 0.7 nM.

With `CC(C)CN(C[C@@H](O)[C@H](Cc1ccccc1)NC(=O)O[C@H]1CO[C@H]2OC[C@H](NC(=O)OCc3ccccc3)[C@H]21)S(=O)(=O)c1ccc(N)cc1` as the compound, how does the EC50 read?
Its EC50 is 1.8 nM.

For `CC(C)CN(C[C@@H](O)[C@H](Cc1ccccc1)NC(=O)O[C@H]1CO[C@H]2OC[C@H](OC(=O)NCc3ccccc3)[C@H]21)S(=O)(=O)c1ccc(N)cc1`, which EC50 is on record?
Its EC50 is 5.2 nM.

Which EC50 does the source give for `CC(C)CN(C[C@@H](O)[C@H](Cc1ccccc1)NC(=O)O[C@H]1CO[C@H]2OC[C@H](OCC(=O)NCc3ccccc3)[C@H]21)S(=O)(=O)c1ccc(N)cc1` here?
Its EC50 is 9.3 nM.

Tested on: Human immunodeficiency virus 1
Test: Ratio of EC50 for HIV-1 M2 harboring protease L10I, I13V, M46I, I50V, L63P, L76V mutant to EC50 for wild type HIV-1 3B
Assay type: functional
Conditions: not given

How did the “Ratio EC50” value turn out when `CNc1nc2ccc(S(=O)(=O)N(CC(C)C)C[C@@H](O)[C@H](Cc3ccccc3)NC(=O)O[C@H]3CO[C@H]4OC[C@H](F)[C@H]43)cc2o1` was run?
The value was 4.1.

For `CC(C)CN(C[C@@H](O)[C@H](Cc1ccccc1)NC(=O)O[C@H]1CO[C@H]2OC[C@H](NC(=O)OCc3ccccc3)[C@H]21)S(=O)(=O)c1ccc(N)cc1`, which “Ratio EC50” value is on record?
Its value is 16.

Which “Ratio EC50” value does the source give for `CC(C)CN(C[C@@H](O)[C@H](Cc1ccccc1)NC(=O)O[C@H]1CO[C@H]2OC[C@H](OC(=O)NCc3ccccc3)[C@H]21)S(=O)(=O)c1ccc(N)cc1` here?
Its value is 22.

How did the “Ratio EC50” value turn out when `CC(C)CN(C[C@@H](O)[C@H](Cc1ccccc1)NC(=O)O[C@H]1CO[C@H]2OC[C@H](OCC(=O)NCc3ccccc3)[C@H]21)S(=O)(=O)c1ccc(N)cc1` was run?
The value was 2.2.

Tested on: Human immunodeficiency virus 1
Test: Ratio of EC50 for HIV-1 M1 harboring protease L10I, M46I, I64V, I84V, L90M, I93L mutant to EC50 for wild type HIV-1 3B
Assay type: functional
Conditions: not given

With `CNc1nc2ccc(S(=O)(=O)N(CC(C)C)C[C@@H](O)[C@H](Cc3ccccc3)NC(=O)O[C@H]3CO[C@H]4OC[C@H](F)[C@H]43)cc2o1` as the compound, how does the “Ratio EC50” value read?
The value was 1.2.

For `CC(C)CN(C[C@@H](O)[C@H](Cc1ccccc1)NC(=O)O[C@H]1CO[C@H]2OC[C@H](NC(=O)OCc3ccccc3)[C@H]21)S(=O)(=O)c1ccc(N)cc1`, which “Ratio EC50” value is on record?
The value was 1.1.

With `CC(C)CN(C[C@@H](O)[C@H](Cc1ccccc1)NC(=O)O[C@H]1CO[C@H]2OC[C@H](OC(=O)NCc3ccccc3)[C@H]21)S(=O)(=O)c1ccc(N)cc1` as the compound, how does the “Ratio EC50” value read?
Its value is 3.2.

Which “Ratio EC50” value does the source give for `CC(C)CN(C[C@@H](O)[C@H](Cc1ccccc1)NC(=O)O[C@H]1CO[C@H]2OC[C@H](OCC(=O)NCc3ccccc3)[C@H]21)S(=O)(=O)c1ccc(N)cc1` here?
The value was 0.7.

From ChEMBL document CHEMBL3425439, “Disubstituted Bis-THF Moieties as New P2 Ligands in Nonpeptidal HIV-1 Protease Inhibitors (II)” (J Med Chem, 2015)
